Legend:
Assay type in all cases: ADME, organism-based, Macaca mulatta
[1] = Drug level in normal rhesus monkey parietal cortex assessed as standard uptake value at 81.2 MBq, iv after 145 mins by microPET; settings: in vivo
[2] = Drug level in normal rhesus monkey white matter assessed as standard uptake value at 81.2 MBq, iv after 37.5 mins by microPET; settings: in vivo, 0.625 h
[3] = Drug level in normal rhesus monkey white matter assessed as standard uptake value at 81.2 MBq, iv after 57.5 mins by microPET; settings: in vivo
[4] = Drug level in normal rhesus monkey white matter assessed as standard uptake value at 81.2 MBq, iv after 155 mins by microPET; settings: in vivo
[5] = Drug level in normal rhesus monkey parietal cortex assessed as standard uptake value at 96.3 MBq, iv after 155 mins by microPET; settings: in vivo
[6] = Drug level in normal rhesus monkey thalamus assessed as standard uptake value at 96.3 MBq, iv after 155 mins by microPET; settings: in vivo
[7] = Drug level in normal rhesus monkey pons assessed as standard uptake value at 96.3 MBq, iv after 42.5 mins by microPET; settings: in vivo
[8] = Drug level in normal rhesus monkey parietal cortex assessed as standard uptake value at 96.3 MBq, iv after 10 mins by microPET; settings: in vivo
[9] = Drug level in normal rhesus monkey cerebellum assessed as standard uptake value at 96.3 MBq, iv after 47.5 mins by microPET; settings: in vivo
In short: (§1)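 One normal rhesus monkey, each tracer given iv via the vena saphena (81.2, 96.3 or 109.4 MBq), with 1 day between tracer injections. Dynamic brain μPET over 180 min used frames of 5 × 60 s, 5 × 120 s, 9 × 300 s and 12 × 600 s. Images were reconstructed by filtered back projection with a RAMP filter. Regional time-activity curves were expressed as SUV.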

[10] = Drug level in normal rhesus monkey cerebellum assessed as standard uptake value at 96.3 MBq, iv after 165 mins by microPET; settings: in vivo, 2.75 h; in short: as §1
[11] = Drug level in normal rhesus monkey frontal cortex assessed as standard uptake value at 96.3 MBq, iv after 42.5 mins by microPET; settings: in vivo
[12] = Drug level in normal rhesus monkey white matter assessed as standard uptake value at 96.3 MBq, iv after 2.5 mins by microPET; settings: in vivo
[13] = Drug level in normal rhesus monkey white matter assessed as standard uptake value at 96.3 MBq, iv after 37.5 mins by microPET; settings: in vivo, 0.625 h
[14] = Drug level in normal rhesus monkey pons assessed as standard uptake value at 109.4 MBq, iv after 27.5 mins by microPET; settings: in vivo
[15] = Drug level in normal rhesus monkey parietal cortex assessed as standard uptake value at 109.4 MBq, iv after 0.625 mins by microPET; settings: in vivo, 38 s
[16] = Drug level in normal rhesus monkey cerebellum assessed as standard uptake value at 109.4 MBq, iv after 15.5 mins by microPET; settings: in vivo
[17] = Drug level in normal rhesus monkey frontal cortex assessed as standard uptake value at 109.4 MBq, iv after 63 mins by microPET; settings: in vivo, 1.05 h
[18] = Drug level in normal rhesus monkey white matter assessed as standard uptake value at 109.4 MBq, iv after 117 mins by microPET; settings: in vivo, 1.95 h
[19] = Drug level in normal rhesus monkey thalamus assessed as standard uptake value at 109.4 MBq, iv after 32.5 mins by microPET; settings: in vivo
[20] = Drug level in normal rhesus monkey thalamus assessed as standard uptake value at 109.4 MBq, iv after 42.5 mins by microPET; settings: in vivo
[21] = Drug level in normal rhesus monkey cerebellum assessed as standard uptake value at 109.4 MBq, iv after 9.5 mins by microPET; settings: in vivo
[22] = Drug level in normal rhesus monkey white matter assessed as standard uptake value at 109.4 MBq, iv after 3.5 mins by microPET; settings: in vivo
[23] = Drug level in normal rhesus monkey white matter assessed as standard uptake value at 109.4 MBq, iv after 32.5 mins by microPET; settings: in vivo
[24] = Drug level in normal rhesus monkey parietal cortex assessed as standard uptake value at 109.4 MBq, iv after 22.5 mins by microPET; settings: in vivo, 0.375 h
[25] = Drug level in normal rhesus monkey parietal cortex assessed as standard uptake value at 109.4 MBq, iv after 27.5 mins by microPET; settings: in vivo
[26] = Drug level in normal rhesus monkey parietal cortex assessed as standard uptake value at 109.4 MBq, iv after 111 mins by microPET; settings: in vivo
[27] = Drug level in normal rhesus monkey parietal cortex assessed as standard uptake value at 109.4 MBq, iv after 123 mins by microPET; settings: in vivo, 2.05 h
[28] = Drug level in normal rhesus monkey cerebellum assessed as standard uptake value at 152.9 MBq, iv after 1.5 mins by microPET; settings: in vivo, 0.025 h
In short: (§2)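 One normal rhesus monkey received each tracer via the vena saphena, with 1 day between injections. Dynamic μPET ran 180 min for 18F tracers (5×60 s, 5×120 s, 9×300 s, 12×600 s) and 90 min for the 11C tracer (5×60 s, 5×120 s, 9×300 s, 3×600 s). Filtered back-projection reconstruction (RAMP filter) was used. Time-activity curves were drawn to give regional SUV.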

[29] = Drug level in normal rhesus monkey cerebellum assessed as standard uptake value at 152.9 MBq, iv after 37.5 mins by microPET; settings: in vivo, 0.625 h; in short: as §2
[30] = Drug level in normal rhesus monkey frontal cortex assessed as standard uptake value at 152.9 MBq, iv after 2.5 mins by microPET; settings: in vivo
In short: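 Single normal rhesus monkey; tracer given iv via the vena saphena, 1 day apart from the other tracer injections. Dynamic μPET ran 90 min (5×60 s, 5×120 s, 9×300 s, 3×600 s). Images were reconstructed by filtered back projection with a RAMP filter. Regional time-activity curves were expressed as SUV.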

[31] = Drug level in normal rhesus monkey pons assessed as standard uptake value at 152.9 MBq, iv after 0.5 mins by microPET; settings: in vivo
[32] = Drug level in normal rhesus monkey pons assessed as standard uptake value at 152.9 MBq, iv after 3.5 mins by microPET; settings: in vivo
[33] = Drug level in normal rhesus monkey pons assessed as standard uptake value at 152.9 MBq, iv after 27.5 mins by microPET; settings: in vivo
[34] = Drug level in normal rhesus monkey pons assessed as standard uptake value at 152.9 MBq, iv after 57.5 mins by microPET; settings: in vivo
[35] = Drug level in normal rhesus monkey parietal cortex assessed as standard uptake value at 152.9 MBq, iv after 4.5 mins by microPET; settings: in vivo, 0.075 h

SMILES: CNc1ccc2nc(-c3ccc([18F])cc3)sc2c1
- SUV [1]: 2.565
- SUV [2]: 3.78
- SUV [3]: 3.796
- SUV [4]: 4.236

SMILES: CN(C)c1ccc2nc(-c3ccc([18F])cc3)sc2c1
- SUV [5]: 1.23
- SUV [6]: 1.92
- SUV [7]: 1.7
- SUV [8]: 2.26
- SUV [9]: 1.23
- SUV [10]: 0.79
- SUV [11]: 1.96
- SUV [12]: 0.94
- SUV [13]: 1.46

SMILES: Nc1ccc2nc(-c3ccc([18F])cc3)sc2c1
- SUV [14]: 4.78
- SUV [15]: 1.52
- SUV [16]: 4.94
- SUV [17]: 4.56
- SUV [18]: 3.71
- SUV [19]: 5.59
- SUV [20]: 5.55
- SUV [21]: 5.44
- SUV [22]: 2.22
- SUV [23]: 3.36
- SUV [24]: 4.93
- SUV [25]: 4.84
- SUV [26]: 3.59
- SUV [27]: 3.56

SMILES: [11CH3]Nc1ccc(-c2nc3ccc(O)cc3s2)cc1 [PITTSBURGH COMPOUND B]
- SUV [28]: 0.677
- SUV [29]: 0.996
- SUV [30]: 1.133
- SUV [31]: 0.041
- SUV [32]: 1.502
- SUV [33]: 1.583
- SUV [34]: 0.95
- SUV [35]: 1.925

From ChEMBL document CHEMBL1154674, “Synthesis and evaluation of three 18F-labeled aminophenylbenzothiazoles as amyloid imaging agents” (J Med Chem, 2009)
